The text below walks through data of PMC6682128 (ACS Omega, 2019).

Series [1] relates to HCV genotype 1b (strain Con1) replicon. Put plainly: HCV genotype 1b replicon luciferase assay in Huh5-2 cells. The format is cell-based, Hepatitis C virus. Conditions: EC50 comparison. A general note: In antiviral work, replicon cells carry a viral genome segment that copies itself.
A short description of a further series: Cytotoxicity assay. The format is cell-based. Conditions: human. An outline of the steps:
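Replicon cells (Huh5-2, Huh7.5-3a or Huh7.5-4a) were seeded at 10^4 per well and grown 24 h in complete DMEM. They were then exposed for three days to serial dilutions of test compound or DMSO solvent. Lysates were assayed for ATP by chemiluminescence, normalised to Bradford total protein. CC50 was obtained by nonlinear regression against log concentration.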

One may read the CC50 as the concentration giving 50% cytotoxicity. A higher CC50 goes with better tolerance by the cells. `CCOC(=O)N[C@H](C(=O)N1CCC[C@H]1C(=O)Nc1ccc(C#CC#Cc2ccc(NC(=O)[C@@H]3CCCN3C(=O)[C@@H](NC(=O)OCC)C(C)C)cc2)cc1)C(C)C` [1b, Diethyl((2S,2′S)-((2S,2′S)-(((buta-1,3-diyne-1,4-diylbis(4,1-phenylene))bis(azanediyl))bis(carbonyl))bis(pyrrolidine-2,1-diyl))bis(3-methyl-1-oxobutane-1,2-diyl))dicarbamate]: the “fold more active than compound 1n” value in series [1] was 3 fold. The compound further returned a CC50 at 3 days in “Cytotoxicity assay” of 2.58 µM.

Regarding `CC(C)[C@H](NC(=O)OCc1ccccc1)C(=O)N1CCC[C@H]1C(=O)Nc1ccc(C#CC#Cc2ccc(NC(=O)[C@@H]3CCCN3C(=O)[C@@H](NC(=O)OCc3ccccc3)C(C)C)cc2)cc1` [1e, Dibenzyl((2S,2′S)-((2S,2′S)-(((buta-1,3-diyne-1,4-diylbis(4,1-phenylene))bis(azanediyl))bis(carbonyl))bis(pyrrolidine-2,1-diyl))bis(3-methyl-1-oxobutane-1,2-diyl))dicarbamate], the “fold less active than compound 1b” value in series [1] was 28 fold. The same compound displayed a CC50 at 3 days in the series “Cytotoxicity assay” greater than 20 µM.

`CCOC(=O)N[C@@H](C(=O)N1CCC[C@@H]1C(=O)Nc1ccc(C#CC#Cc2ccc(NC(=O)[C@H]3CCCN3C(=O)[C@H](NC(=O)OCC)C(C)C)cc2)cc1)C(C)C` [1k, Diethyl((2R,2′R)-((2R,2′R)-(((buta-1,3-diyne-1,4-diylbis(4,1-phenylene))bis(azanediyl))bis(carbonyl))bis(pyrrolidine-2,1-diyl))bis(3-methyl-1-oxobutane-1,2-diyl))dicarbamate] yielded a CC50 at 3 days in the series “Cytotoxicity assay” greater than 10 µM.

Regarding `CCOC(=O)N[C@@H](CC(C)C)C(=O)N1CCC[C@@H]1C(=O)Nc1ccc(C#CC#Cc2ccc(NC(=O)[C@H]3CCCN3C(=O)[C@H](CC(C)C)NC(=O)OCC)cc2)cc1` [1l, Diethyl((2S,2′S)-((2R,2′R)-(((buta-1,3-diyne-1,4-diylbis(4,1-phenylene))bis(azanediyl))bis(carbonyl))bis(pyrrolidine-2,1-diyl))bis(4-methyl-1-oxopentane-1,2-diyl))dicarbamate], in the series “Cytotoxicity assay”, the CC50 at 3 days was greater than 10 µM.

On to `CCOC(=O)N[C@H](CC(C)C)C(=O)N1CCC[C@@H]1C(=O)Nc1ccc(C#CC#Cc2ccc(NC(=O)[C@H]3CCCN3C(=O)[C@@H](CC(C)C)NC(=O)OCC)cc2)cc1` [1m, Diethyl((2R,2′R)-((2R,2′R)-(((buta-1,3-diyne-1,4-diylbis(4,1-phenylene))bis(azanediyl))bis(carbonyl))bis(pyrrolidine-2,1-diyl))bis(4-methyl-1-oxopentane-1,2-diyl))dicarbamate], for which the cytotoxic concentration (CC50) at 3 days in the series “Cytotoxicity assay” was greater than 10 µM.

For the compound `CCOC(=O)N[C@@H](C(=O)N1CCC[C@H]1C(=O)Nc1ccc(C#CC#Cc2ccc(NC(=O)[C@@H]3CCCN3C(=O)[C@H](NC(=O)OCC)C(C)C)cc2)cc1)C(C)C` [1n, Diethyl((2R,2′R)-((2S,2′S)-(((buta-1,3-diyne-1,4-diylbis(4,1-phenylene))bis(azanediyl))bis(carbonyl))bis(pyrrolidine-2,1-diyl))bis(3-methyl-1-oxobutane-1,2-diyl))dicarbamate], the CC50 at 3 days in “Cytotoxicity assay” was found to be 70.6 µM.

For `CC(C)C[C@H](NC(=O)OCc1ccccc1)C(=O)N1CCC[C@H]1C(=O)Nc1ccc(C#CC#Cc2ccc(NC(=O)[C@@H]3CCCN3C(=O)[C@H](CC(C)C)NC(=O)OCc3ccccc3)cc2)cc1` [1o, Dibenzyl((2S,2′S)-((2S,2′S)-(((buta-1,3-diyne-1,4-diylbis(4,1-phenylene))bis(azanediyl))bis(carbonyl))bis(pyrrolidine-2,1-diyl))bis(4-methyl-1-oxopentane-1,2-diyl))dicarbamate], the CC50 at 3 days in the series “Cytotoxicity assay” was greater than 10 µM.

In the case of `CCC(C)[C@H](NC(=O)OCc1ccccc1)C(=O)N1CCC[C@H]1C(=O)Nc1ccc(C#CC#Cc2ccc(NC(=O)[C@@H]3CCCN3C(=O)[C@@H](NC(=O)OCc3ccccc3)C(C)CC)cc2)cc1` (stereo partly drawn) [1p, Dibenzyl((2S,2′S)-((2S,2′S)-(((buta-1,3-diyne-1,4-diylbis(4,1-phenylene))bis(azanediyl))bis(carbonyl))bis(pyrrolidine-2,1-diyl))bis(3-methyl-1-oxopentane-1,2-diyl))dicarbamate], the CC50 at 3 days in “Cytotoxicity assay” is greater than 10 µM.

Take `CCOC(=O)N[C@H](C(=O)N1CCC[C@H]1C(=O)Nc1cccc(C#CC#Cc2cccc(NC(=O)[C@@H]3CCCN3C(=O)[C@@H](NC(=O)OCC)C(C)C)c2)c1)C(C)C` [2b, Diethyl((2S,2′S)-((2S,2′S)-(((buta-1,3-diyne-1,4-diylbis(3,1-phenylene))bis(azanediyl))bis(carbonyl))bis(pyrrolidine-2,1-diyl))bis(3-methyl-1-oxobutane-1,2-diyl))dicarbamate]: the CC50 at 3 days in the series “Cytotoxicity assay” is greater than 200 µM.

On to `CCCCOC(=O)N[C@H](C(=O)N1CCC[C@H]1C(=O)Nc1cccc(C#CC#Cc2cccc(NC(=O)[C@@H]3CCCN3C(=O)[C@@H](NC(=O)OCCCC)C(C)C)c2)c1)C(C)C` [2c, Dibutyl((2S,2′S)-((2S,2′S)-(((buta-1,3-diyne-1,4-diylbis(3,1-phenylene))bis(azanediyl))bis(carbonyl))bis(pyrrolidine-2,1-diyl))bis(3-methyl-1-oxobutane-1,2-diyl))dicarbamate], for which the CC50 at 3 days in “Cytotoxicity assay” is greater than 10 µM.

In the series “Cytotoxicity assay”, `CC(C)COC(=O)N[C@H](C(=O)N1CCC[C@H]1C(=O)Nc1cccc(C#CC#Cc2cccc(NC(=O)[C@@H]3CCCN3C(=O)[C@@H](NC(=O)OCC(C)C)C(C)C)c2)c1)C(C)C` [2d, Diisobutyl((2S,2′S)-((2S,2′S)-(((buta-1,3-diyne-1,4-diylbis(3,1-phenylene))bis(azanediyl))bis(carbonyl))bis(pyrrolidine-2,1-diyl))bis(3-methyl-1-oxobutane-1,2-diyl))dicarbamate] had a CC50 at 3 days greater than 20 µM.

`CCCCOC(=O)N[C@@H](CC(C)C)C(=O)N1CCC[C@H]1C(=O)Nc1cccc(C#CC#Cc2cccc(NC(=O)[C@@H]3CCCN3C(=O)[C@H](CC(C)C)NC(=O)OCCCC)c2)c1` [2g, Dibutyl((2S,2′S)-((2S,2′S)-(((buta-1,3-diyne-1,4-diylbis(3,1-phenylene))bis(azanediyl))bis(carbonyl))bis(pyrrolidine-2,1-diyl))bis(4-methyl-1-oxopentane-1,2-diyl))dicarbamate]: the CC50 at 3 days in “Cytotoxicity assay” is greater than 10 µM.

`CCOC(=O)N[C@H](C(=O)N1CCC[C@H]1C(=O)Nc1cccc(C#CC#Cc2cccc(NC(=O)[C@@H]3CCCN3C(=O)[C@@H](NC(=O)OCC)[C@@H](C)CC)c2)c1)[C@H](C)CC` [2h, Ethyl((2S,3S)-1-((S)-2-((3-((3-((S)-1-((ethoxycarbonyl)-L-alloisoleucyl)pyrrolidine-2-carboxamido)phenyl)buta-1,3-diyn-1-yl)phenyl)carbamoyl)pyrrolidin-1-yl)-3-methyl-1-oxopentan-2-yl)carbamate] displayed a CC50 at 3 days in “Cytotoxicity assay” greater than 200 µM.

In turn, `CCCCOC(=O)N[C@H](C(=O)N1CCC[C@H]1C(=O)Nc1cccc(C#CC#Cc2cccc(NC(=O)[C@@H]3CCCN3C(=O)[C@@H](NC(=O)OCCCC)[C@@H](C)CC)c2)c1)[C@H](C)CC` [2i, Butyl((2S,3S)-1-((S)-2-((3-((3-((S)-1-((butoxycarbonyl)-L-alloisoleucyl)pyrrolidine-2-carboxamido)phenyl)buta-1,3-diyn-1-yl)phenyl)carbamoyl)pyrrolidin-1-yl)-3-methyl-1-oxopentan-2-yl)carbamate] had a CC50 at 3 days in the series “Cytotoxicity assay” greater than 10 µM.

In the series “Cytotoxicity assay”, `CCOC(=O)N[C@H](C(=O)N1CCC[C@@H]1C(=O)Nc1cccc(C#CC#Cc2cccc(NC(=O)[C@H]3CCCN3C(=O)[C@@H](NC(=O)OCC)C(C)C)c2)c1)C(C)C` [2j, Diethyl((2S,2′S)-((2R,2′R)-(((buta-1,3-diyne-1,4-diylbis(3,1-phenylene))bis(azanediyl))bis(carbonyl))bis(pyrrolidine-2,1-diyl))bis(3-methyl-1-oxobutane-1,2-diyl))dicarbamate] yielded a CC50 at 3 days greater than 10 µM.

In “Cytotoxicity assay”, `CCOC(=O)N[C@@H](C(=O)N1CCC[C@@H]1C(=O)Nc1cccc(C#CC#Cc2cccc(NC(=O)[C@H]3CCCN3C(=O)[C@H](NC(=O)OCC)C(C)C)c2)c1)C(C)C` [2k, Diethyl((2R,2′R)-((2R,2′R)-(((buta-1,3-diyne-1,4-diylbis(3,1-phenylene))bis(azanediyl))bis(carbonyl))bis(pyrrolidine-2,1-diyl))bis(3-methyl-1-oxobutane-1,2-diyl))dicarbamate] yielded a CC50 at 3 days greater than 10 µM.

Compound `CCOC(=O)N[C@@H](CC(C)C)C(=O)N1CCC[C@@H]1C(=O)Nc1cccc(C#CC#Cc2cccc(NC(=O)[C@H]3CCCN3C(=O)[C@H](CC(C)C)NC(=O)OCC)c2)c1` [2l, Diethyl((2S,2′S)-((2R,2′R)-(((buta-1,3-diyne-1,4-diylbis(3,1-phenylene))bis(azanediyl))bis(carbonyl))bis(pyrrolidine-2,1-diyl))bis(4-methyl-1-oxopentane-1,2-diyl))dicarbamate] returned a CC50 at 3 days in the series “Cytotoxicity assay” greater than 10 µM.

As for `CCOC(=O)N[C@H](CC(C)C)C(=O)N1CCC[C@@H]1C(=O)Nc1cccc(C#CC#Cc2cccc(NC(=O)[C@H]3CCCN3C(=O)[C@@H](CC(C)C)NC(=O)OCC)c2)c1` [2m, Diethyl((2R,2′R)-((2R,2′R)-(((buta-1,3-diyne-1,4-diylbis(3,1-phenylene))bis(azanediyl))bis(carbonyl))bis(pyrrolidine-2,1-diyl))bis(4-methyl-1-oxopentane-1,2-diyl))dicarbamate], in the series “Cytotoxicity assay”, the CC50 at 3 days is greater than 10 µM.

`COC(=O)N[C@@H](CC(C)C)C(=O)N1CCC[C@H]1C(=O)Nc1cccc(C#CC#Cc2cccc(NC(=O)[C@@H]3CCCN3C(=O)[C@H](CC(C)C)NC(=O)OC)c2)c1` [2o, Dimethyl((2S,2′S)-((2S,2′S)-(((buta-1,3-diyne-1,4-diylbis(3,1-phenylene))bis(azanediyl))bis(carbonyl))bis(pyrrolidine-2,1-diyl))bis(4-methyl-1-oxopentane-1,2-diyl))dicarbamate]: the CC50 at 3 days in “Cytotoxicity assay” is greater than 20 µM.
